Tests used:
Hepatitis C virus = assay: Antiviral activity against Hepatitis C virus subtype 1b infected in human Huh7 cells assessed as inhibition of viral RNA replication; type: functional, organism-based, Hepacivirus hominis, genotype 1b, Huh-7
Summary of the method: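 Stable subgenomic HCV genotype 1b replicon in Huh-7 cells carrying a modified luciferase reporter. EC50 from duplicate or more determinations. Some inhibitors were also run in a 72 h replicon format, with HCV RNA normalized to total cellular RNA. Cytotoxicity checked as TC50.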

[1] = Inhibition of histidine-tagged HCV NS5Bdelta21 by scintillation proximity assay; design: species or system Hepacivirus hominis
Summary of the method: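 Soluble truncated NS5B at 12 nM. Reaction contains 0.01% w/v BSA, with no dodecyl-β-D-maltoside or IGEPAL. Other conditions follow an earlier method. IC50 is the mean of duplicate experiments on two separate weighings.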

[2] = Inhibition of calf thymus DNA-directed RNA polymerase 2; design: species or system Bos taurus
[3] = Hepatitis C virus, genotype 1b, Huh-7, read-out: EC50

Compound | EC50 (Hepatitis C virus; huh-7) | IC50 [1] | EC50 (Hepatitis C virus; [3]) | IC50 [2]
O=C(O)c1ccc2c(c1)nc(-c1ccoc1)n2C1CCCCC1 | Not Active | 1.1 µM | – | –
O=C(O)c1ccc2c(C3CCCCC3)c(-c3ccoc3)[nH]c2c1 | – | 0.03 µM | 6.7 µM | –
Cn1c(-c2ccoc2)c(C2CCCCC2)c2ccc(C(=O)N[C@@H](Cc3c[nH]c4ccc(O)cc34)c3cscn3)cc21 | – | 0.1 µM | 0.05 µM | –
O=C(O)c1ccc2c(C3CCCCC3)c(-c3ccoc3)n(CC(=O)N3CCCC3)c2c1 | – | 0.04 µM | – | > 250 µM
CCN(Cc1ccncc1)C(=O)Cn1c(-c2ccoc2)c(C2CCCCC2)c2ccc(C(=O)O)cc21 | – | 0.04 µM | – | > 250 µM
Cc1cccc(C)c1Cn1c(-c2ccoc2)c(C2CCCCC2)c2ccc(C(=O)O)cc21 | – | > 138 µM | – | –
O=C(O)c1ccc2c(C3CCCCC3)c(-c3ccoc3)n(Cc3ccccc3)c2c1 | – | 0.25 µM | – | –
Cc1ccccc1Cn1c(-c2ccoc2)c(C2CCCCC2)c2ccc(C(=O)O)cc21 | – | 0.29 µM | – | –
O=C(O)c1ccc2c(C3CCCCC3)c(-c3ccccn3)n(CC(=O)N3CCOCC3)c2c1 | – | – | – | > 250 µM
O=C(O)c1ccc2c(C3CCCCC3)c(-c3cnccn3)n(CC(=O)N3CCOCC3)c2c1 | – | 0.1 µM | – | > 250 µM
O=C(O)c1ccc(Cn2c(-c3ccoc3)c(C3CCCCC3)c3ccc(C(=O)O)cc32)cc1 | – | 0.04 µM | – | –
O=C(O)c1ccc2c(C3CCCCC3)c(-c3ccoc3)n(CCO)c2c1 | – | 0.1 µM | > 10 µM | –
CCn1c(-c2ccoc2)c(C2CCCCC2)c2ccc(C(=O)O)cc21 | – | 0.07 µM | > 10 µM | –
C=CCn1c(-c2ccoc2)c(C2CCCCC2)c2ccc(C(=O)O)cc21 | – | 0.08 µM | > 10 µM | –
CNC(=O)Cn1c(-c2ccoc2)c(C2CCCCC2)c2ccc(C(=O)O)cc21 | – | 0.05 µM | 2 µM | > 250 µM
CN(C(=O)Cn1c(-c2ccoc2)c(C2CCCCC2)c2ccc(C(=O)O)cc21)C1CCCCC1 | – | 0.11 µM | – | > 250 µM
O=C(O)c1cccc(Cn2c(-c3ccoc3)c(C3CCCCC3)c3ccc(C(=O)O)cc32)c1 | – | 0.07 µM | – | –

Compound | EC50 (Hepatitis C virus; huh-7) | IC50 [1] | EC50 (Hepatitis C virus; [3]) | IC50 [2]
CCOC(=O)Cn1c(-c2ccoc2)c(C2CCCCC2)c2ccc(C(=O)O)cc21 | – | 0.09 µM | 8.5 µM | –
O=C(O)CCn1c(-c2ccoc2)c(C2CCCCC2)c2ccc(C(=O)O)cc21 | – | 0.21 µM | – | –
CC(C)NC(=O)Cn1c(-c2ccoc2)c(C2CCCCC2)c2ccc(C(=O)O)cc21 | – | 0.05 µM | – | > 250 µM
O=C(Cn1c(-c2ccoc2)c(C2CCCCC2)c2ccc(C(=O)O)cc21)NCC1CCCCC1 | – | 0.12 µM | – | > 250 µM
O=C(Cn1c(-c2ccoc2)c(C2CCCCC2)c2ccc(C(=O)O)cc21)NCc1ccccc1 | – | 0.06 µM | – | > 250 µM
O=C(O)Cn1c(-c2ccoc2)c(C2CCCCC2)c2ccc(C(=O)O)cc21 | – | 0.06 µM | – | –
O=C(O)c1ccc2c(C3CCCCC3)c(-c3ccccn3)n(CC(=O)N3CCC(N4CCCC4)CC3)c2c1 | – | – | – | > 250 µM
Nc1ccccc1Cn1c(-c2ccoc2)c(C2CCCCC2)c2ccc(C(=O)O)cc21 | – | 0.09 µM | 2.9 µM | –
O=C(Cn1c(-c2ccoc2)c(C2CCCCC2)c2ccc(C(=O)O)cc21)Nc1ccccc1 | – | 0.08 µM | – | > 250 µM
CN(C)C(=O)Cn1c(-c2cnccn2)c(C2CCCCC2)c2ccc(C(=O)O)cc21 | – | 0.16 µM | – | > 250 µM
C=C(C)n1c(-c2ccoc2)c(C2CCCCC2)c2ccc(C(=O)O)cc21 | – | 0.36 µM | > 10 µM | –
NC(=O)Cn1c(-c2ccoc2)c(C2CCCCC2)c2ccc(C(=O)O)cc21 | – | 0.04 µM | 2.4 µM | –
COCCNC(=O)Cn1c(-c2ccoc2)c(C2CCCCC2)c2ccc(C(=O)O)cc21 | – | 0.05 µM | – | > 250 µM
Nc1cccc(Cn2c(-c3ccoc3)c(C3CCCCC3)c3ccc(C(=O)O)cc32)c1 | – | 0.13 µM | > 8 µM | –
O=C(O)c1ccc2c(C3CCCCC3)c(-c3ccoc3)n(Cc3ccccn3)c2c1 | – | 0.13 µM | – | –
CC(C(=O)O)n1c(-c2ccoc2)c(C2CCCCC2)c2ccc(C(=O)O)cc21 (racemic) | – | 2.8 µM | – | –
